Measured values reported in ChEMBL document CHEMBL1125009, “Variation in the aromatic ring of cromakalim: antihypertensive activity of pyranopyridines and 6-alkyl-2H-1-benzopyrans” (1990).

Tests used:
Assay type in all cases: functional, Artery
Rattus norvegicus [1] = experiment: The maximum fall in systolic blood pressure was determined at a dose of 1.0 mg/kg after oral administration in rats
Outline: (§1)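 Conscious spontaneously hypertensive rats (Japanese Okamoto strain, 14–24 weeks old), used only if systolic pressure was >180 mmHg, six per dose level. Dosed by oral needle into the esophagus as a solution or suspension in 1% w/v methylcellulose. Systolic pressure was read by tail-cuff, each reading the mean of at least six recordings, before dosing and at intervals from 1 to 6 h. The maximum fall was taken.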

Rattus norvegicus [2] = experiment: The maximum fall in systolic blood pressure was determined at a dose of 0.3 mg/kg after oral administration in rats; outline: as §1
Rattus norvegicus [3] = experiment: The maximum fall in systolic blood pressure was determined at a dose of 3.0 mg/kg after oral administration in rats; outline: as §1
Rattus norvegicus [4] = experiment: The maximum fall in systolic blood pressure was determined at a dose of 10 mg/kg after oral administration in rats; outline: as §1
Rattus norvegicus [5] = experiment: The maximum fall in systolic blood pressure was determined at a dose of 0.1 mg/kg after oral administration in rats; outline: as §1
Rattus norvegicus [6] = experiment: The maximum fall in systolic blood pressure was determined at a dose of 10.0 mg/kg after oral administration in rats; outline: as §1
Rattus norvegicus [7] = experiment: The maximum fall in systolic blood pressure was determined at a dose of 3 mg/kg after oral administration in rats; outline: as §1
Rattus norvegicus [8] = experiment: The maximum fall in systolic blood pressure was determined at a dose of 1 mg/kg after oral administration in rats; outline: as §1

Row | Compound | Max fall in blood pressure (Rattus norvegicus [1]) [%] | Max fall in blood pressure (Rattus norvegicus [2]) [%] | Max fall in blood pressure (Rattus norvegicus [7]) [%] | also measured
1 | CC(C)c1ccc2c(c1)C(N1CCCC1=O)[C@H](O)C(C)(C)O2 (some centres not stated) | 36 | 17 |  | Max fall in blood pressure (Rattus norvegicus [3]): 60%
2 | CC1(C)Oc2cccnc2[C@@H](N2CCCC2=O)[C@@H]1O |  |  |  | Max fall in blood pressure (Rattus norvegicus [4]): 15%
3 | CC1(C)Oc2ccncc2[C@@H](N2CCCCC2=O)[C@@H]1O | 56 | 55 |  | Max fall in blood pressure (Rattus norvegicus [5]): 24%
4 | CC1(C)Oc2ccc(-c3ccccc3)cc2C(N2CCCC2=O)[C@@H]1O (some centres not stated) |  |  | 14 | Max fall in blood pressure (Rattus norvegicus [6]): 20%
5 | CC(=O)N[C@@H]1c2cnccc2OC(C)(C)[C@H]1O | 43 | 14 |  | 
6 | CC1(C)Oc2ccc(C#N)cc2C(N2CCCC2=O)C1O (configuration not stated) [CROMAKALIM] | 47 | 39 |  | Max fall in blood pressure (Rattus norvegicus [5]): 13%
7 | CCCc1ccc2c(c1)C(N1CCCC1=O)[C@H](O)C(C)(C)O2 (some centres not stated) |  |  | 42 | Max fall in blood pressure (Rattus norvegicus [8]): 17%
8 | CC1(C)Oc2ccc(C(F)(F)F)cc2C(N2CCCC2=O)[C@@H]1O (some centres not stated) |  | 26 |  | Max fall in blood pressure (Rattus norvegicus [5]): 17%
9 | CC1(C)Oc2ccncc2[C@@H](N2CCCC2=O)[C@@H]1O |  |  | 41 | Max fall in blood pressure (Rattus norvegicus [8]): 39%
10 | Cc1ccc2c(c1)C(N1CCCC1=O)[C@H](O)C(C)(C)O2 (some centres not stated) |  |  | 12 | Max fall in blood pressure (Rattus norvegicus [4]): 49%
11 | CC1(C)Oc2ccc(C3CCCC3)cc2C(N2CCCC2=O)[C@@H]1O (some centres not stated) | 24 |  |  | Max fall in blood pressure (Rattus norvegicus [6]): 66%
12 | CC(=O)NC1c2cc(C)ccc2OC(C)(C)[C@H]1O (some centres not stated) |  | 9 |  | Max fall in blood pressure (Rattus norvegicus [3]): 20%
13 | CCc1ccc2c(c1)C(N1CCCC1=O)[C@H](O)C(C)(C)O2 (some centres not stated) | 54 | 11 |  | 
14 | CC1(C)Oc2ncccc2[C@@H](N2CCCC2=O)[C@@H]1O |  |  |  | Max fall in blood pressure (Rattus norvegicus [4]): 5%
15 | CC(C)(C)c1ccc2c(c1)C(N1CCCC1=O)[C@H](O)C(C)(C)O2 (some centres not stated) | 39 | 9 |  | Max fall in blood pressure (Rattus norvegicus [3]): 49%
16 | CC1(C)Oc2cc[n+]([O-])cc2[C@@H](N2CCCCC2=O)[C@@H]1O | 68 | 39 |  | 
17 | CC1(C)C=C(N2CCCCC2=O)c2cnccc2O1 |  |  | 37 | Max fall in blood pressure (Rattus norvegicus [8]): 14%
18 | Cc1ccc2c(c1)C(N1CCCCC1=O)[C@H](O)C(C)(C)O2 (some centres not stated) | 33 | 16 | 56 | 
19 | CC1(C)Oc2cnccc2[C@@H](N2CCCC2=O)[C@@H]1O |  |  |  | Max fall in blood pressure (Rattus norvegicus [4]): 41%; Max fall in blood pressure (Rattus norvegicus [8]): 7%
20 | CC1(C)Oc2ccccc2C(N2CCCC2=O)[C@@H]1O (some centres not stated) |  |  |  | Max fall in blood pressure (Rattus norvegicus [4]): 49%
